Active and inactive are the calls of the source. The rule behind the calls is not given here.
Assays:
Cytochrome P450 2B6 = biological target: T1, Cytochrome P450 2B6 (Homo sapiens, UniProt P20813); assay: Inhibition of CYP2B6 (unknown origin); assay type: ADME
T1 sequence (P20813 whole entry): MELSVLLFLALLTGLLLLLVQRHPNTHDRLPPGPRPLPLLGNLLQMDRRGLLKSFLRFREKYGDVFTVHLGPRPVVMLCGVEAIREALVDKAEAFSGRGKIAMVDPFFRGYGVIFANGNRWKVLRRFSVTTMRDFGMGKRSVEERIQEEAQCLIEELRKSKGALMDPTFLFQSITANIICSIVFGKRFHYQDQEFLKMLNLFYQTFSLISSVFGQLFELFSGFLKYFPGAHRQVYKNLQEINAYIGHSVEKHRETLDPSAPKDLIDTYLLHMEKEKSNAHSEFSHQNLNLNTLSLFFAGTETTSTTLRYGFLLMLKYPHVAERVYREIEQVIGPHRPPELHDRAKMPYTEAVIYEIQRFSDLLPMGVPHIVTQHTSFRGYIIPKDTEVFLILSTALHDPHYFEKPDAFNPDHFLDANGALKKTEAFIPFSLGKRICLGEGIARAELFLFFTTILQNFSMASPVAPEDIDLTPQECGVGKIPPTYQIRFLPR

[1] = Plasma concentration in PMA-stimulated C57BL6 mouse neutrophil degranulation model at 100 mg/kg, po after 20 mins; assay type: ADME, organism-based
[2] = Protein binding in mouse plasma; assay type: ADME, cell-free; conditions: read-out: PPB (converted)
[3] = biological target: T2, Myeloperoxidase (Homo sapiens) (UniProt P05164); assay: Reversible inhibition of human MPO peroxidase activity at 50 to 250 nM preincubated for up to 30 mins followed by H2O2 addition and 2 to 10 times compound dilution measured at 30 secs time interval for 5 mins by amplex red reagent based fluorescence assay
T2 sequence (whole entry): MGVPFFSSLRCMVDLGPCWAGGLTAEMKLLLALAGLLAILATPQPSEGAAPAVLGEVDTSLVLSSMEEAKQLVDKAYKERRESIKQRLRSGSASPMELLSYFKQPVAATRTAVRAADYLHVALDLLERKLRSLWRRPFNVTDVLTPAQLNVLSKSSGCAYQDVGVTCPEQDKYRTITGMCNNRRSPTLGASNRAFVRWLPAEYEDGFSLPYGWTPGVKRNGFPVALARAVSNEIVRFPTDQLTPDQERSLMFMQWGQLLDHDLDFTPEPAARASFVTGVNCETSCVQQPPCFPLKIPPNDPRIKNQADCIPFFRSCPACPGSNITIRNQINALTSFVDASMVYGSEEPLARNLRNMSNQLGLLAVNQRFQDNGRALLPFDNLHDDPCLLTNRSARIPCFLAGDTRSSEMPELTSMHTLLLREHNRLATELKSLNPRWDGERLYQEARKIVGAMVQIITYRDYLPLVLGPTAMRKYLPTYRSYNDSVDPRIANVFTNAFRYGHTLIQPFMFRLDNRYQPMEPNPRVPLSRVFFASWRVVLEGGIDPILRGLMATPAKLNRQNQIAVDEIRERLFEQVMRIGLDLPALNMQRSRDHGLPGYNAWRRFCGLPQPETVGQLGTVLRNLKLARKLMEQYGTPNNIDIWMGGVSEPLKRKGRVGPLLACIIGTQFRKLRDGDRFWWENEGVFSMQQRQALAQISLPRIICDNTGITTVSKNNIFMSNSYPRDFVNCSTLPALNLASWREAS
Outline: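 20 nM MPO in phosphate buffer with 100 nM H2O2 and inhibitor at 2–10-fold enzyme concentration. Controls: 0.2% DMSO, irreversible hydrazide. Aliquots taken after 2, 10, 20 and 30 min and passed through a G50 spin column. 5 µL flow-through assayed by Amplex Red; initial rate gave % activity remaining versus control. Also run with 100 mM NaCl and 150 µM L-methionine.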

Cytochrome P450 3A4 = Cytochrome P450 3A4 (Homo sapiens, UniProt P08684); assay: Inhibition of CYP3A4 (unknown origin); assay type: ADME
Chain of Cytochrome P450 3A4 (P08684 whole entry): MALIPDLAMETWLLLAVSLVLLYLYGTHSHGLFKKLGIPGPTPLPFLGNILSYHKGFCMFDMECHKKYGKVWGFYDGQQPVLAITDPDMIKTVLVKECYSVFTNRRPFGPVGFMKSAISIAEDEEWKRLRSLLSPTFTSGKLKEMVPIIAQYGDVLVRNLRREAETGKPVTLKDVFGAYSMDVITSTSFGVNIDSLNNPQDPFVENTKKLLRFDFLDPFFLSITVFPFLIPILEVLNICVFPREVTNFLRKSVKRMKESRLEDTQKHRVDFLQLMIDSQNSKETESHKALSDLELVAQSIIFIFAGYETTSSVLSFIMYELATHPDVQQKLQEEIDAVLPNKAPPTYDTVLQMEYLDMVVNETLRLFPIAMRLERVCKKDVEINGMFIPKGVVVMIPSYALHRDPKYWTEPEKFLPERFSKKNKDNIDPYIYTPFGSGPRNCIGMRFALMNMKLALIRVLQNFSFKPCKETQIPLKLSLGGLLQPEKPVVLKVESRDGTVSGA

Mus musculus = assay: In vivo inhibition of MPO in PMA-stimulated C57BL6 mouse neutrophil degranulation model assessed as reduction in HOCl production at 30 mg/kg, po pretreated for 20 mins followed by PMA stimulation and measured after 2 mins by luminol chemiluminescence assay relative to control; assay type: functional
Outline: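 C57Bl6 mice dosed orally 30 mpk or vehicle 20 min before retro-orbital PMA 0.62 mg/kg; blood drawn 2 min after PMA and held on ice; 100 μL blood mixed with luminol, chemiluminescence read kinetically 25 min at 37 °C, HOCl production rate calculated.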

[4] = Ratio of plasma concentration in PMA-stimulated C57BL6 mouse neutrophil degranulation model at 30 mg/kg, po after 20 mins to in vitro IC50 for MPO in PMA-stimulated human neutrophils; assay type: ADME, organism-based; conditions: in vivo

| SMILES | IC50 (Cytochrome P450 2B6) | concentration at 20 min [1] | fraction unbound [2] | inhibition [3] | IC50 (Cytochrome P450 3A4) | inhibition in vivo at 30 mg/kg (Mus musculus) | Ratio [4] |
| --- | --- | --- | --- | --- | --- | --- | --- |
| Nc1ccc(Oc2cc(Cl)c(Cl)cc2Cl)cn1 | < 0.1 µM |  |  |  |  |  |  |
| Nc1nc(OCc2ccccc2)c2[nH]nnc2n1 |  | 460 µM | 0.13 | Active | 14 µM | 50% | 36 |
